Structures can show the parent of a compound that is named as a salt. Calls of active or inactive are those of the source. No cut-off for these calls is given here.
Assays:
Pseudomonas aeruginosa [1] = test: Antibiofilm activity against Pseudomonas aeruginosa ATCC 15442 assessed as reduction in bacterial biomass at 40 to 80 uM incubated for 18 hrs by crystal violet staining based assay relative to control; assay type: functional; set-up: scale not given: the % may be the effect or the level left; conditions: dose 40-80 µM
How it was run: (§1)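 Pre-exposure biofilm: 10^6 CFU/mL TSB culture with compound (50x DMSO stock), 18 h at 37 °C, shaken at 220 rpm. After the resazurin read, biofilms were ethanol-fixed for 15 min, dried, and stained 5 min with 100x-diluted crystal violet. After two water washes, dye was solubilised in 96% ethanol for about 1 h and read at A595. Total biomass is expressed as % of untreated control.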

Pseudomonas aeruginosa [2] = test: Antibiofilm activity against Pseudomonas aeruginosa ATCC 15442 assessed as reduction in bacterial viability at 20 to 40 uM incubated for 18 hrs relative to control; assay type: functional; conditions: dose 20-40 µM
How it was run: (§2)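 Biofilm viability by resazurin. 10^6 CFU/mL TSB culture was exposed to compound (50x DMSO stock) for 18 h at 37 °C with shaking at 220 rpm. Biofilm was washed once with PBS and stained with resazurin (1:20 in PBS) in the dark at 37 °C for about 1 h (P. aeruginosa) or about 30 min (S. aureus). Fluorescence ex 560/em 590 is given as % of untreated control.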

Staphylococcus aureus [3] = test: Antibiofilm activity against Staphylococcus aureus assessed as inhibition of biofilm formation at 2.5 to 5 uM incubated for 18 hrs relative to control; set-up: scale not given: the % may be the effect or the level left; conditions: dose 2.5-5 µM
Pseudomonas aeruginosa [4] = test: Antibacterial activity against Pseudomonas aeruginosa ATCC 27853 assessed as bacterial growth inhibition incubated for 24 hrs by broth microdilution assay; assay type: functional
How it was run: (§3)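 Broth microdilution per CLSI. Colonies from overnight Mueller Hinton agar were suspended in 0.9% saline, set by densitometer, and diluted in cation-adjusted MHB to 1×10^6 CFU/mL. This was mixed 1:1 with compound and incubated 24 h at 37 °C. A600 was read versus untreated control and checked visually. Screen at 50 μM; compounds with ≥80% inhibition went to MIC testing at 75–0.78 μM. […] Two independent experiments, three technical replicates each.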

Staphylococcus aureus [5] = test: Antibacterial activity against Staphylococcus aureus ATCC 29213 assessed as bacterial growth inhibition incubated for 24 hrs by broth microdilution assay; assay type: functional; how it was run: as §3
[6] = Selectivity index, ratio of CC50 for cytotoxicity against mouse BALB/3T3 clone A31 cells to MIC for antibacterial activity against Pseudomonas aeruginosa ATCC 27853 assessed as bacterial growth inhibition; assay type: toxicity, cell-based; conditions: read-out: Selectivity Index
Pseudomonas aeruginosa [7] = test: Antibiofilm activity against Pseudomonas aeruginosa ATCC 15442 assessed as reduction in bacterial viability at 10 to 50 uM incubated for 18 hrs; assay type: functional; conditions: dose 10-50 µM; how it was run: as §2
[8] = Cytotoxicity against mouse BALB/3T3 clone A31 cells assessed as viable cells at 200 uM incubated for 48 hrs by celltiter glo luminescent assay relative to control; assay type: toxicity, cell-based; conditions: read-out: Activity
Pseudomonas aeruginosa [9] = test: Antibiofilm activity against Pseudomonas aeruginosa ATCC 15442 assessed as reduction in biofilm formation at 25 uM incubated for 18 hrs; assay type: functional, organism-based
How it was run: (§4)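 Pre-exposure biofilm assay. Inoculum: TSA colonies grown in TSB at 37 °C, 220 rpm, to OD 0.3–0.35, then diluted 100-fold to about 10^6 CFU/mL. Culture was mixed with compound (50x DMSO stock) and shaken at 220 rpm for 18 h at 37 °C. Biofilm was read by resazurin fluorescence (ex 560/em 590) and by crystal violet A595, as % of untreated control.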

Pseudomonas aeruginosa [10] = test: Antibiofilm activity against Pseudomonas aeruginosa ATCC 15442 assessed as reduction in biofilm formation at 100 uM incubated for 18 hrs relative to control; assay type: functional; set-up: scale not given: the % may be the effect or the level left; how it was run: as §4
[11] = Cytotoxicity against mouse BALB/3T3 clone A31 cells incubated for 48 hrs by celltiter glo luminescent assay; assay type: toxicity, cell-based
Pseudomonas aeruginosa [12] = test: Antibiofilm activity against Pseudomonas aeruginosa ATCC 15442 assessed as reduction in bacterial viability at 50 uM incubated for 18 hrs; assay type: functional, organism-based; how it was run: as §2
Pseudomonas aeruginosa [13] = test: Antibiofilm activity against Pseudomonas aeruginosa ATCC 15442 assessed as log 10 reduction in CFU at 200 uM incubated for 18 hrs; assay type: functional
How it was run: (§5)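 Post-exposure CFU count. Biofilms were grown 18 h at 37 °C, 220 rpm, from a 10^6 CFU/mL TSB culture. Planktonic cells were removed, then compound (50x DMSO stock) in fresh TSB was added for a further 24 h. Wells were PBS-washed, scraped into PBS, serially diluted 10-fold and spotted on agar. After 24 h incubation, spots with 3–30 colonies were counted and reported as log10 cells/mL. Two experiments on different days, two technical replicates each.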

Pseudomonas aeruginosa [14] = test: Antibiofilm activity against Pseudomonas aeruginosa ATCC 15442 assessed as reduction in bacterial biomass at 10 to 50 uM incubated for 18 hrs by crystal violet staining based assay; assay type: functional, organism-based; conditions: dose 10-50 µM; how it was run: as §1
[15] = Selectivity index, ratio of CC50 for cytotoxicity against mouse BALB/3T3 clone A31 cells to MIC for antibacterial activity against Staphylococcus aureus ATCC 29213 assessed as bacterial growth inhibition; assay type: toxicity, cell-based; conditions: read-out: Selectivity Index
[16] = Cytotoxicity against mouse BALB/3T3 clone A31 cells upto 50 uM incubated for 48 hrs by celltiter glo luminescent assay; assay type: toxicity, cell-based; conditions: balb/3t3 clone a31, 48 h
Pseudomonas aeruginosa [17] = test: Antibiofilm activity against Pseudomonas aeruginosa ATCC 15442 assessed as reduction in bacterial viability at 200 uM incubated for 18 hrs; assay type: functional, organism-based; how it was run: as §2
Pseudomonas aeruginosa [18] = test: Antibiofilm activity against Pseudomonas aeruginosa ATCC 15442 assessed as reduction in bacterial biomass at 1 to 200 uM incubated for 18 hrs by crystal violet staining based assay; assay type: functional, organism-based; conditions: dose 1-200 µM; how it was run: as §1
Pseudomonas aeruginosa [19] = test: Antibiofilm activity against Pseudomonas aeruginosa ATCC 15442 assessed as reduction in bacterial viability at 2.5 to 320 uM incubated for 18 hrs; assay type: functional, organism-based; conditions: dose 2.5-320 µM; how it was run: as §2
Pseudomonas aeruginosa [20] = test: Antibiofilm activity against Pseudomonas aeruginosa ATCC 15442 assessed as reduction in bacterial biomass at 2.5 to 320 uM incubated for 18 hrs by crystal violet staining based assay; assay type: functional, organism-based; conditions: dose 2.5-320 µM; how it was run: as §1
Pseudomonas aeruginosa [21] = test: Antibiofilm activity against Pseudomonas aeruginosa ATCC 15442 assessed as reduction in bacterial biomass incubated for 18 hrs by crystal violet staining based assay; assay type: functional; how it was run: as §1
Staphylococcus aureus [22] = test: Antibiofilm activity against Staphylococcus aureus ATCC 25923 assessed as reduction in bacterial biomass at 50 uM incubated for 18 hrs; assay type: functional, organism-based; how it was run: as §1
Staphylococcus aureus [23] = test: Antibiofilm activity against Staphylococcus aureus ATCC 25923 assessed as assessed as log 10 reduction in CFU at 200 uM incubated for 18 hrs; assay type: functional; how it was run: as §5
Staphylococcus aureus [24] = test: Antibiofilm activity against Staphylococcus aureus ATCC 25923 assessed as reduction in bacterial biomass at 50 uM incubated for 18 hrs by crystal violet staining based assay relative to control; assay type: functional; set-up: scale not given: the % may be the effect or the level left; how it was run: as §1
Pseudomonas aeruginosa [25] = test: Antibiofilm activity against Pseudomonas aeruginosa ATCC 15442 assessed as reduction in bacterial viability incubated for 18 hrs; assay type: functional; how it was run: as §2
Pseudomonas aeruginosa [26] = test: Antibiofilm activity against Pseudomonas aeruginosa ATCC 15442 assessed as reduction in biofilm formation at 5 to 25 uM incubated for 18 hrs relative to control; assay type: functional; set-up: scale not given: the % may be the effect or the level left; conditions: dose 5-25 µM; how it was run: as §4
Staphylococcus aureus [27] = test: Antibiofilm activity against Staphylococcus aureus ATCC 25923 assessed as reduction in bacterial viability at 50 uM incubated for 18 hrs by resazurin staining based assay relative to control

CCn1cc(C(=O)O)c(=O)c2cc(F)c(N3CC[N+]4(CC3)CN3C(=N4)C(C(=O)O)=Cc4ccccc43)nc21.[I-]
Activity (Pseudomonas aeruginosa [1]): >90%
Activity (Pseudomonas aeruginosa [2]): >90%
Activity (Staphylococcus aureus [3]): >90%

CCn1cc(C(=O)O)c(=O)c2cc(F)c(N3CC[N+]4(CN5C(=N4)C(C(=O)O)=Cc4ccccc45)C(C)C3)c(F)c21.[I-] (stereo unspecified)
Activity (Staphylococcus aureus [3]): >90%

CCn1cc(C(=O)O)c(=O)c2cnc(N3CC[N+](C)(C)CC3)nc21
MIC (Pseudomonas aeruginosa [4]): > 50 µM
MIC (Staphylococcus aureus [5]): > 50 µM

CCn1cc(C(=O)O)c(=O)c2cc(F)c(N3CC[N+](C)(C)CC3)cc21
MIC (Pseudomonas aeruginosa [4]): > 50 µM
MIC (Staphylococcus aureus [5]): 25 µM

O=C(O)C1=Cc2ccccc2N2C[N+]3(CCCN(c4cc5c(cc4F)c(=O)c(C(=O)O)cn5C4CC4)CC3)N=C12.[Cl-] (stereo unspecified)
selectivity ratio [6]: 6.4
Activity (Pseudomonas aeruginosa [7]): 50%
viability at 48 h, 200 µM [8]: 1.55%
Activity (Pseudomonas aeruginosa [9]): Active
Activity (Pseudomonas aeruginosa [10]): 80%
CC50 at 48 h [11]: 160 µM
MIC (Pseudomonas aeruginosa [4]): 25 µM
Activity (Pseudomonas aeruginosa [12]): Active
Activity (Pseudomonas aeruginosa [13]): 2 log10CFU
MIC (Staphylococcus aureus [5]): 25 µM
Activity (Pseudomonas aeruginosa [14]): inactive
selectivity ratio [15]: 6.4
Activity [16]: Non-Toxic

O=C(O)c1cn(C2CC2)c2cc(N3CCNCC3)c(F)cc2c1=O [CIPROFLOXACIN HYDROCHLORIDE]
Activity (Pseudomonas aeruginosa [17]): Active
Activity (Pseudomonas aeruginosa [18]): inactive
MIC (Pseudomonas aeruginosa [4]): 2.72 µM
MIC (Staphylococcus aureus [5]): 1.36 µM
Activity (Pseudomonas aeruginosa [19]): Active
Activity (Pseudomonas aeruginosa [20]): Active

C[N+]1(C)CCN(c2cc3c(cc2F)c(=O)c(C(=O)O)cn3C2CC2)CC1.[I-]
selectivity ratio [6]: > 32
Activity (Pseudomonas aeruginosa [7]): 50%
viability at 48 h, 200 µM [8]: 108%
CC50 at 48 h [11]: > 200 µM
MIC (Pseudomonas aeruginosa [4]): 6.25 µM
MBIC (Pseudomonas aeruginosa [21]): 50 µM
Activity (Staphylococcus aureus [22]): inactive
Activity (Staphylococcus aureus [23]): 2 log10CFU
Activity (Staphylococcus aureus [24]): 100%
Activity (Pseudomonas aeruginosa [13]): 2 log10CFU
MIC (Staphylococcus aureus [5]): 6.25 µM
MBIC (Pseudomonas aeruginosa [25]): 25 µM
Activity (Pseudomonas aeruginosa [14]): inactive
Activity (Pseudomonas aeruginosa [26]): >90%
selectivity ratio [15]: > 32
Activity (Staphylococcus aureus [27]): 60%
Activity [16]: Non-Toxic

CCn1cc(C(=O)O)c(=O)c2cc(F)c(N3CC[N+](C)(C)C(C)C3)c(F)c21 (stereo unspecified)
MIC (Pseudomonas aeruginosa [4]): 75 µM
MIC (Staphylococcus aureus [5]): 25 µM

O=C(O)C1=Cc2ccccc2N2C[N+]3(CCN(c4cc5c(cc4F)c(=O)c(C(=O)O)cn5C4CC4)CC3)N=C12.[I-]
Activity (Pseudomonas aeruginosa [1]): >90%
Activity (Pseudomonas aeruginosa [2]): >90%
Activity (Staphylococcus aureus [3]): >90%

C[N+]1(C)CCCN(c2cc3c(cc2F)c(=O)c(C(=O)O)cn3C2CC2)CC1.[I-]
selectivity ratio [6]: > 32
Activity (Pseudomonas aeruginosa [7]): 50%
viability at 48 h, 200 µM [8]: 81.7%
Activity (Pseudomonas aeruginosa [1]): >90%
CC50 at 48 h [11]: > 200 µM
MIC (Pseudomonas aeruginosa [4]): 6.25 µM
MBIC (Pseudomonas aeruginosa [21]): 50 µM
Activity (Staphylococcus aureus [22]): inactive
Activity (Staphylococcus aureus [23]): 2 log10CFU
Activity (Staphylococcus aureus [24]): 100%
Activity (Pseudomonas aeruginosa [13]): 2 log10CFU
Activity (Pseudomonas aeruginosa [2]): >90%
MIC (Staphylococcus aureus [5]): 6.25 µM
Activity (Staphylococcus aureus [3]): >90%
MBIC (Pseudomonas aeruginosa [25]): 25 µM
Activity (Pseudomonas aeruginosa [14]): inactive
Activity (Pseudomonas aeruginosa [26]): >90%
selectivity ratio [15]: > 32
Activity (Staphylococcus aureus [27]): 60%
Activity [16]: Non-Toxic

CCn1cc(C(=O)O)c(=O)c2cc(F)c(N3CC[N+](C)(C)CC3)nc21
MIC (Pseudomonas aeruginosa [4]): > 50 µM
MIC (Staphylococcus aureus [5]): 50 µM
